High-throughput results as filed in PubChem.
procasp3 activ: activates human procaspase-3; AID 463141; 0.11% of 330,000 active; P42574; recombinant procaspase-3 D3A, Ac-DEVD-pNA absorbance 405 nm; activation, % at 8.5 µM;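 active = activation above the mean of all tested compounds plus 3 SD, cut at about 21% in these data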;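 note: 0% = DMSO alone and 100% = DMSO wells spiked with extra 5 µM PC-3 D3A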
Target sequence (P42574 whole entry D9A/D28A/D175A): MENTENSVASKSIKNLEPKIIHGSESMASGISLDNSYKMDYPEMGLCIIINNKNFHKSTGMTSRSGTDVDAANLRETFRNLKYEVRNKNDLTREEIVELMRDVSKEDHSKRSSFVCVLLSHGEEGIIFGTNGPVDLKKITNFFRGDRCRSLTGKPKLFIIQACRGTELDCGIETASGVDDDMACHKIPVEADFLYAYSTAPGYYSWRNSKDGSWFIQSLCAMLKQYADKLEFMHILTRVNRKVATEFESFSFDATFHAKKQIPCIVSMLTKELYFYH
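assay system = Procaspase-3 D3A mutant | signal = absorbance at 405 nm, 0 and 120 min | times = 1 h preincubation plus 2 h reaction at 25 °C | repeats = single replicate | read-out = % activation between DMSO and enzyme-spiked controls | medium = Zinc-free HEPES saline buffer with Triton X-100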
bovine MsrA act: bovine methionine sulfoxide reductase A activation; purified bovine MsrA, absorbance read-out; 0.3% of 360,000 active; activation, % at 10.6 µM; in the data active = activation above about 7.5%;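 note: 0% = vehicle and 100% = reference activator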
proCasp7 act: counter-screen for procaspase-3 activators: activators of human procaspase-7. P55210. recombinant procaspase-7, Ac-DEVD-pNA absorbance 405 nm; D23A/D198A/D206A triple mutant, cannot self-cleave; scale: DMSO 0, 5 µM enzyme 100. activation, % at 8.5 µM. 0.093% of 330,000 active;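 active = percent activation above the screen-wide mean plus 3 SD, cut at about 25% in these data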
Target sequence (P55210 whole entry D23A/D198A/D206A): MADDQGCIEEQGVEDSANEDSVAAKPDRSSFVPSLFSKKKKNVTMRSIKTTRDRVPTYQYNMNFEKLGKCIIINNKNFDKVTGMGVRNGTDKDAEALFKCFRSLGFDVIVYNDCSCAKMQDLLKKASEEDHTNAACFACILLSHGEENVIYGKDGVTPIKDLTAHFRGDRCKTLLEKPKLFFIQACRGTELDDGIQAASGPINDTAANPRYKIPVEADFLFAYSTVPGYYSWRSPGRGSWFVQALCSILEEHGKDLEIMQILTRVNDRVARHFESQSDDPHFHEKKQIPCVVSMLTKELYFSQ
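Assay system: Uncleavable procaspase-7 mutant enzyme | Input: 2 µM procaspase-7 mutant as dispensed | Timing: 1 h compound preincubation, 2 h substrate cleavage, 25 °C | Repeats: One well per compound | Control set: DMSO wells as 0%, DMSO with 5 µM added PC-7 as 100% | Technique: Epi-absorbance of released pNA at 405 nm, two timepoints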
MsrA inh: inhibitors of bovine MsrA | purified bovine MsrA, absorbance read-out | inhibition, % at 15.5 µM | 0.75% of 360,000 active;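 note: 0% = vehicle wells with enzyme and 100% = reference inhibitor wells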
MsrA inh confirm: bovine MsrA inhibition, confirmed; shares compounds with MsrA inh; purified bovine MsrA, absorbance read-out; inhibition, % at 15.5 µM; 41% of 2,300 active; AID 651822;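 note: coupled to thioredoxin reductase with NADPH and selenocystamine and DMSO as substrate; 0% = vehicle only and 100% = full effect of reference inhibitor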
Active calls of the source: *; / = not tested or not shown. An excerpt weighted towards active compounds, which were near 1.2% of everything screened. Cut-off read from the data, not from the text of the source, unless noted: active = inhibition above about 4.5%; inactive = the rest.

SMILES | procasp3 activ | bovine MsrA act | proCasp7 act | MsrA inh | MsrA inh confirm
CC1C(=O)NN=C1C(=O)N/N=C\C(Br)=C\c1ccccc1 (stereo not given) | / | -6 | / | 5.7* | 4
N#Cc1ccc(OCCCN2CCC(C(O)(c3ccccc3)c3ccccc3)CC2)cc1 | / | / | / | 1 | /
COc1ccc(S(=O)(=O)N2CCOCC2)cc1NC(=O)COC(=O)c1[nH]c(C)c(C(C)=O)c1C | 1 | -7 | 9 | 0 | /
CCCCOC(=O)/C(=C/C=C/c1ccccc1)NC(=O)c1ccccc1 | 2 | -15 | 1 | 3 | /
Cc1cccc(CN2[C@@H](C)[C@H](c3ccccc3)Oc3cc(Br)ccc3S2(=O)=O)c1 | / | / | / | -1 | /
COc1ccc(NC(=O)N(C)C[C@H]2OCc3cnnn3CCCC(=O)N([C@H](C)CO)C[C@@H]2C)c(OC)c1 | / | / | / | 1 | /
Cc1ccc(/C=N/NC(=O)c2nnn(-c3nonc3N)c2CN(C)C)o1 | 1 | -2 | 9 | 3 | /
COc1ccc(/C=N\Nc2ncc(F)c(N3CCOCC3)n2)cc1OC | 8 | -5 | -9 | 4.7* | 4
Cn1cnc([N+](=O)[O-])c1S(=O)(=O)Oc1ccccc1 | / | -3 | / | 17* | 12*
O=C(c1ccc(-c2nc3ccccc3s2)o1)N1CCN(c2ccccc2O)CC1 | -4 | -2 | -8 | 3 | /
CC1(C)CC(N2CCCC2)=CC(=[N+]2CCCCC2)C1 | -4 | -6 | -4 | 5.7* | 3
CC(=O)C1=C(C)N(Cc2ccc(F)cc2)C(=S)NC1c1ccccc1 (stereo not given) | / | / | / | 1 | /
C=CCN1C(c2ccccc2)=CS/C1=C(\C#N)c1nnc2n1CCCCC2 | 1 | -6 | 1 | 4.8* | 3
CCOC(=O)Cn1cc(/C=N/NC(=O)c2ccc(C#N)cc2F)c2ccccc21 | 13 | -4 | -1 | 6.2* | 4
COc1ccc(C=NNc2nc3c([nH]2)c(=O)n(C)c(=O)n3C)cc1 | / | -3 | / | 5.5* | 3
COc1cc(/C=N/Nc2nc3ccccc3[nH]2)ccc1O | 2 | -4 | -2 | 4.9* | 3
Cc1cccc(C(=O)N/N=C/c2ccc[nH]2)c1 | 2 | -7 | 3 | 4 | /
CNc1cncc(-c2cccc(NS(C)(=O)=O)c2)n1 | / | -2 | / | 5.8* | 4
CCN(CC)c1ccc(/C=C2/C(=O)N(c3ccc([N+](=O)[O-])cc3)N=C2N2CCOCC2)cc1 | -7 | / | 4 | / | /
CCOC(=O)N(C)[C@H]1C[C@H]2c3cc(-c4ccccc4C)ccc3CCN2C[C@H]1[C@H](C)O | / | / | / | 0 | /
Nc1ccc(NC(=O)c2ccc(C(=O)Nc3ccc(N)cc3)cc2)cc1 | 9 | -2 | 6 | 1 | /
CC1S/C(=N/N=C/c2cccs2)NC1=O (stereo not given) | 4 | -5 | 16 | 5.0* | 4
O=[N+]([O-])c1ccc(N2CCCC2)c([N+](=O)[O-])c1 | / | -5 | / | 9.0* | 5.5*
COc1ccc(-c2cccc3c4c([nH]c23)[C@@H]2C[C@H]3[C@@H](C(=O)N2CC4)[C@H](C)ON3C)cc1 | / | / | / | 0 | /
O=C1c2[nH]nc(-c3ccccc3)c2C(c2cccc(C(F)(F)F)c2)N1c1ccccc1 (stereo not given) | / | / | / | 1 | /
SMILES | procasp3 activ | bovine MsrA act | proCasp7 act | MsrA inh | MsrA inh confirm
COc1ccc(/C=C2\SC(N3CCCCC3)=NC2=O)cc1 | -3 | -5 | 6 | 5.9* | 4.7*
Cc1cc(N2CCN(CC(C)(C)O)C[C@H]2C)ccc1N1CCN(CC(C)(C)O)[C@H](C)C1 | / | / | / | 0 | /
COc1ccc(-n2c(O)c(/C=N/Nc3nc(C)cc(C)n3)c3ccccc3c2=O)cc1OC | -7 | -9 | -12 | 1 | /
CCOC(=O)c1sc(N)c(C(=O)Nc2ccccc2)c1C | -14 | -4 | -11 | 4.8* | 2
O=C(/C=C/c1cccs1)Nc1cccc(NC(=O)/C=C/c2cccs2)n1 | 14 | -11 | 3 | 7.4* | 6.0*
C=CCSc1nc2sc3c(c2c(=O)n1-c1ccccc1)CCN(C)C3 | 2 | 0 | 6 | 4.9* | 1
CC(NC(=O)c1c(N)[nH]c(C(=O)c2ccc(Cl)cc2)c1-c1ccc(Br)cc1)c1cccc2ccccc12 (stereo not given) | / | / | / | 0 | /
O=C(Nc1ccc2c(c1)OCO2)c1cncc(Br)c1 | -1 | -2 | 4 | 0 | /
Cn1cccc1/C=C(\C#N)c1ccccc1 | 2 | -4 | 8 | 4 | /
COc1cc(/C=C/C2=NNC(=O)CC2)cc(OC)c1OC | -3 | -5 | -3 | 8.2* | 3
CN(C)CCCN1C(=O)c2cccc3c([N+](=O)[O-])ccc(c23)C1=O | -10 | -7 | 3 | 18* | 10*
COc1cc(C(=O)NCC(=O)N/N=C/c2ccc(-c3ccc([N+](=O)[O-])cc3)o2)cc(OC)c1OC | 1 | -2 | -7 | 2 | /
C[C@@H]1CNC(=O)c2c(C(=O)N3CCN(c4ccccc4)CC3)ncn21 | / | / | / | -1 | /
Cc1ccc(S(=O)(=O)c2c(N)n(NC(=O)c3ccco3)c3nc4ccccc4nc23)cc1 | -8 | 0 | -12 | 4.8* | 2
COc1ccc(N/C(=C\C(=O)c2ccccc2)c2ccccc2)cc1OC | / | / | / | 1 | /
O=C(N/N=C/c1ccc([N+](=O)[O-])cc1)c1[nH]ncc1Br | -5 | -11 | 5 | 4.9* | 3
C=CCNc1ccc2c(c1)OC[C@H](Cc1ccccc1)NS2(=O)=O | / | / | / | 1 | /
c1ccc(N=Nc2cn[nH]c2-c2ccco2)cc1 | / | -4 | / | 6.9* | 5
Cn1c(/C=N/Nc2nc3ccccc3[nH]2)nc2ccccc21 | 3 | -1 | -12 | 4.9* | 5.0*
COc1cccc(/C=C2\SC(=O)N(CC(=O)NC3CCS(=O)(=O)C3)C2=O)c1 (stereo not given) | -5 | -4 | -6 | 4.8* | 3
COC(=O)c1nc(-c2ccc(C)cc2)oc1N(C)C | -11 | -4 | 3 | 4.8* | 2
CCC(=O)/C=C1/Sc2ccc(OC)cc2N1CC | -9 | -3 | -7 | 4.7* | 3
CCCCc1nc(SCC(=O)N2CCCCC2)c2c(=O)n(C)c(=O)n(C)c2n1 | 9 | 0 | 5 | -1 | /
Cc1ccc2nc3cc([N+](=O)[O-])cc([N+](=O)[O-])c3cc2c1 | / | 0 | / | 0 | /
CC1CCN(C(=O)c2ncn3c2C(=O)NC[C@@H]3C)CC1 | / | / | / | 0 | /
C=CCc1c(C)nc(C)nc1N/N=C/c1ccccc1 | -12 | -3 | -5 | 4.7* | 4.8*
Cc1nnc(C)n1/N=C/c1ccc(-c2ccccc2Cl)o1 | -4 | -3 | 20 | 5.2* | 4.9*
CCOC(=O)c1cc2c(ccc3ccccc32)oc1=O | -2 | -3 | 1 | 20* | 13*
CCOC(=O)C1(CCCc2ccccc2)CCN(C(=O)c2cncs2)CC1 | -4 | -1 | 3 | 0 | /
